Measured values pooled from the literature.
Lines come from different studies, so protocols differ.
Target: MAP kinase-activated protein kinase 2 (MAPKAPK2, Homo sapiens, UniProt P49137)

SMILES | read-out | method | tested at | remaining binding [%]
CN([C@@H]1CCc2c(CC(=O)O)c3ccccc3n2C1)S(=O)(=O)c1ccc(F)cc1 | cell-free assay | competition with immobilised ligand | 1 µM | 100
COc1ncc2cc3ccccc3nc2c1C#N | cell-free assay | competition with immobilised ligand | 5 µM | 100
c1cnn2ncc(-c3ccnc(N4CCC45COC5)n3)c2c1 | binding |  | 1 µM | 100
CNCc1ccccc1-c1csc([C@H](C)Nc2nc(C)nc3cc(OC)c(OC)cc23)c1 | cell-free assay | competition with immobilised ligand | 1 µM | 80
CN(c1nccc(-c2cnn3ncccc23)n1)C1CC1 | binding |  | 1 µM | 83
O=C(c1ccc(Nc2ncc(Cl)c(-c3cc4ccccc4s3)n2)cc1)N1CCC(N2CCCC2)CC1 | binding | competition with immobilised ligand | 1 µM | 100
C[C@@H](c1ccc(-n2cnc3c(N)ncnc32)cc1)N1CCc2nn(C)c(Cc3ccccc3)c2C1=O | binding | competition with immobilised ligand | 0.1 µM | 49
O=C(NCC1CCOCC1)c1n[nH]cc1NC(=O)c1c(F)cccc1F | binding | competition with immobilised ligand | 1 µM | 66
Cc1c[nH]c2nccc(Oc3c(F)cc(Nc4cc(Cl)nc(N)n4)cc3F)c12 | cell-free assay | competition with immobilised ligand | 0.1 µM | 100
O=C(NCCCN1CCOCC1)c1ccc(Nc2nccc(-c3cc4ccccc4s3)n2)cc1 | binding | competition with immobilised ligand | 1 µM | 100
C[C@@H]1CN(c2ccc3ncc(-c4ccc5[nH]nc(C6CC6)c5c4)n3n2)C[C@H](C)O1 | binding | competition with immobilised ligand | 0.5 µM | 89
COc1cc(-c2cn(C3CCc4ccccc4N(CC(F)(F)F)C3=O)nn2)ccc1-n1ccc(C)n1 (centres unmarked) | cell-free assay | competition with immobilised ligand | 1 µM | 90
C=CC(=O)N1CCC(C(=O)NCC(=O)N2CCN(c3nc(-c4cnc(N)nc4C(F)F)nc(N4CCOCC4)n3)CC2)CC1 | binding | competition with immobilised ligand | 1 µM | 100
Cn1nc(C(F)(F)F)cc1-c1cnc(N2CCc3cc(S(=O)(=O)Nc4c(F)cc(Cl)cc4F)cc(N4CCCC4=O)c32)nc1 | cell-free assay | competition with immobilised ligand | 1 µM | 73
c1cncc(-c2cccc(Nc3nccc(NC4CCCCC4)n3)c2)c1 | binding | competition with immobilised ligand | 10 µM | 100
CCN1CCN(Cc2ccc(C(=O)Nc3ccc(C)c(Oc4ccc5c(c4)CC(=O)N5)c3)cc2C(F)(F)F)CC1 | binding | competition with immobilised ligand | 1 µM | 100
CNC(=O)Nc1ccc2c(c1)[C@@]1(CC2)OC(=O)N(CC(=O)N(Cc2ccc(F)cc2)[C@@H](C)C(F)(F)F)C1=O | cell-free assay | competition with immobilised ligand | 1 µM | 100
N[C@H]1CCN(c2nccc(-c3cnn4ncccc34)n2)C1 | binding |  | 1 µM | 39
COc1cnc(Nc2cccc(S(N)(=O)=O)c2)nc1N1CCN(c2ccccc2)CC1 | binding | competition with immobilised ligand | 1 µM | 100
F[C@@H]1CCN(c2nccc(-c3cnn4ncccc34)n2)C1 | binding |  | 1 µM | 93
O=C(NS(=O)(=O)c1ccc(NCC2CCOCC2)c([N+](=O)[O-])c1)c1ccc(N2CCN(Cc3ccc(C(F)(F)F)cc3-c3ccc(Cl)cc3)CC2)cc1Oc1cnc2[nH]ccc2c1 | cell-free assay | competition with immobilised ligand | 1 µM | 81
O=C(c1ccc(Nc2ncc(Cl)c(-c3ccc(Cl)s3)n2)cc1)N1CCC(N2CCCC2)CC1 | binding | competition with immobilised ligand | 1 µM | 100
CN(CCCC(F)(F)F)c1nccc(-c2cnn3ncccc23)n1 | binding |  | 1 µM | 100
